PfM18AAP inh: PfM18AAP inhibitors, malaria aminopeptidase, primary screen, biochemical, QFRET, recombinant enzyme. AID 1822, 2009. 290,000 tested, 1.2% active. H-Glu-NHMec fluorogenic cleavage. inhibition, % at 7.35 µM;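 active means inhibition above the campaign mean inhibition over all tested compounds plus 3 SD, cut at about 28% in these data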;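 further: 0% = plate median of test compound wells and 100% = 2 mM ZnCl2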
IMP-1 inh: IMP-1 metallo-beta-lactamase inhibitors, primary screen, biochemical, epi-absorbance readout, Pseudomonas aeruginosa enzyme. inhibition, % at 5.6 µM. purified IMP-1, nitrocefin hydrolysis, epi-absorbance fluorescence. AID 1556, 2009. 290,000 tested, 0.45% active;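 active means inhibition above the mean plus 3 SD of all compounds in the same screening run, cut at about 4.5% in these data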;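 further: 0% = IMP-1 with DMSO and 100% = DMSO wells lacking enzyme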
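System – purified recombinant IMP-1 beta-lactamase · Input – IMP-1 dispensed at 0.2 nM · Timing – 15 min preincubation plus 25 min reaction at 25 °C · Signal – Epi-absorbance fluorescence, 480 nm excitation, 530 nm emission · Measure – percent IMP-1 inhibition derived from blank-referenced optical density · Controls – Enzyme-plus-DMSO low control, enzyme-free DMSO high control · Replication – singlicate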
VIM-2 inh: VIM-2 metallo-beta-lactamase inhibitors, primary screen, biochemical, epi-absorbance readout, Pseudomonas aeruginosa enzyme; inhibition, % at 5.6 µM; purified VIM-2, nitrocefin hydrolysis, epi-absorbance fluorescence; 290,000 tested, 0.89% active; AID 1527, 2009;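 active means inhibition above the mean of all tested compounds plus 3 SD, cutoff set per screening run, cut at about 7.5% in these data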;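 further: red hydrolysis product quenches plate fluorescence so inhibitors raise well fluorescence; 0% = enzyme with DMSO and 100% = DMSO without enzyme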
HGIII-sPLA2 inh: human group III sPLA2 inhibitors, primary screen, biochemical, QFRET, BODIPY PC-A2 liposome substrate; QFRET BODIPY PC-A2 liposome hydrolysis, fluorescence; inhibition, % at 12.2 µM; Group 3 secretory phospholipase A2 (Homo sapiens), Q9NZ20; 370,000 tested, 0.56% active; AID 743126, 2013;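 active means inhibition above mean plus 3 SD of compounds lying within the high and low control bounds, cut at about 19% in these data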;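 further: 0% = median of test compound wells and 100% = no enzyme DMSO wells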
Target sequence (Q9NZ20 whole entry, looked up): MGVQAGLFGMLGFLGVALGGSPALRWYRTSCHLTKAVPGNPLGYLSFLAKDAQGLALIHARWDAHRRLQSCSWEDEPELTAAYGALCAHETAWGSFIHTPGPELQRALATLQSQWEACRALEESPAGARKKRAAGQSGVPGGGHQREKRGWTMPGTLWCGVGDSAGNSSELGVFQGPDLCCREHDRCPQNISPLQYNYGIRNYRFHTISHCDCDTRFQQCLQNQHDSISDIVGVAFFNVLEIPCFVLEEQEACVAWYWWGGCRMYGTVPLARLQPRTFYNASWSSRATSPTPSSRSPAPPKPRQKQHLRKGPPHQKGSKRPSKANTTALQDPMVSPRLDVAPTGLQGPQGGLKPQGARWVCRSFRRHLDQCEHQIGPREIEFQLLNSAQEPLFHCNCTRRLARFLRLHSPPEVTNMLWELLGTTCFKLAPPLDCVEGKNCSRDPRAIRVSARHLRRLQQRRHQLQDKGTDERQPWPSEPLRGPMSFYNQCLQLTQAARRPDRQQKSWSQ
sPLA2 confirm: human group III sPLA2 inhibitors, confirmation, biochemical, QFRET, triplicate. inhibition, % at 12.2 µM. 2,000 tested, 34% active. shares compounds with HGIII-sPLA2 inh. recombinant hGIII-sPLA2, BODIPY PC-A2 QFRET fluorescence;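 active means mean inhibition across triplicates above the hit cutoff set in the earlier primary screen, cut at about 19% in these data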;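 further: 0% = enzyme with DMSO and 100% = DMSO wells lacking enzyme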
535nm interf: 535nm fluorescence optical interference, confirmation, artefact control for HGIII-sPLA2 inhibitor project, biochemical, QFRET. BODIPY FL product fluorescence interference. shares compounds with HGIII-sPLA2 inh. 2,000 tested, 8.5% active. AID 743282, 2014. inhibition, % at 12.2 µM;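 active means average inhibition above the solvent-only control mean plus 3 SD, cut at about 6% in these data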;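 further: 0% = DMSO with substrate plus product and 100% = DMSO with substrate alone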
An asterisk follows results filed as active; x = no result shown. Rows were chosen to be rich in hits. Some 2.4% of all compounds tested hit in one or more screens of this group.

SMILES | PfM18AAP inh | IMP-1 inh | VIM-2 inh | HGIII-sPLA2 inh | sPLA2 confirm | 535nm interf
CC(C)n1cc(C(N)=S)c(=O)n(Cc2ccccc2)c1=O | -6.2 | 6.3* | 0.0 | 20.9* | 12.5 | -4.1
CCOC(=O)C1=C(c2ccccc2)NC(=S)NC1c1cc([N+](=O)[O-])ccc1OC (centres undefined) | 0.6 | -2.8 | -0.7 | 23.2* | 17.8 | 3.1
C[C@@H]1OCN(C)[C@H]2C[C@H]3c4[nH]c5cccc(-c6cccc(F)c6)c5c4CCN3C(=O)[C@@H]12 | x | x | x | 0.4 | x | x
Cc1cc(OCC(=O)Nc2ccc(CCO)cc2)c2c(C)c(C)c(=O)oc2c1 | 7.6 | -3.3 | 4.8 | -2.4 | x | x
COc1ccc(C(=O)NC(=S)Nc2nc(C)c(C(=O)N(C)C)s2)cc1 | 6.0 | -4.3 | -4.2 | 22.2* | 15.4 | -3.7
CC1CCCN(C(C(=O)NC2CCCCC2)c2cc3c(cc2[N+](=O)[O-])OCO3)C1 (centres undefined) | 7.4 | -0.8 | -2.4 | 19.7* | 1.5 | -16.3
COc1ccc(S[C@]2(C(=O)N3CCN(C(C)=O)CC3)CC(=O)N(C(=O)CCc3ccccc3)[C@@H]2c2ccc(OC)cc2)cc1 | x | x | x | -18.6 | x | x
CN1CCN(c2ccc(NC(=S)NC(=O)c3cccc4c(Br)cccc34)cc2)CC1 | -1.0 | -3.2 | -4.2 | 5.6 | x | x
CCCC1CCC2(CC1)CCC2OC(=S)Nc1cccc(I)c1 (centres undefined) | x | x | x | 1.8 | x | x
C[C@@H]1ON(C)[C@H]2C[C@H]3c4[nH]c5c(-c6ccc7c(c6)OCO7)cccc5c4CCN3C[C@@H]12 | x | x | x | -15.5 | x | x
CCOC(=O)c1cc(-c2ccc(N3CCOCC3)cc2)nn1-c1ccccc1 | -3.6 | -2.9 | -3.0 | 1.3 | x | x
CC(=O)NNc1nc(-c2ccc(C)cc2)cs1 | 26.3 | -2.8 | -1.9 | 5.1 | x | x
COc1cccc(CNC(=O)CCCN2C(=O)COc3ccc(C)cc32)c1OC | x | x | x | -3.4 | x | x
Cc1c(Br)c(=O)oc2c(Br)c(O)ccc12 | 6.0 | -1.7 | 4.5 | 2.3 | x | x
Cc1ccc([N+](=O)[O-])cc1NC(=S)NC(=O)CC(C)(C)C | 1.7 | -0.2 | 2.9 | 10.3 | x | x
CN(C)C(=O)OCC1COc2ccccc2O1 (centres undefined) | 1.9 | -3.6 | -2.9 | 21.0* | 2.4 | -6.5
S=c1[nH]nc(-c2ccc(Cl)cc2)n1Cc1ccccc1 | 19.8 | -3.2 | -1.7 | 16.9 | x | x
Cc1ccccc1NC(=O)c1c(C)[nH]c(=S)c(C#N)c1-c1ccco1 | 16.4 | 16.8* | -1.3 | 20.5* | 20.5* | 2.1
Cc1[nH]n(-c2ccc([N+](=O)[O-])cc2)c(=O)c1/C=N/N1CCOCC1 | 4.5 | -0.2 | -3.1 | 0.1 | x | x
O=C1NC(=S)NC1=Cc1ccccc1O | x | x | x | 21.8* | 8.4 | 0.6
O=C(NNc1nc(-c2ccc(F)cc2)cs1)c1ccccc1 | 17.6 | -4.4 | -7.0 | 29.4* | 40.5* | 8.1*
CCN(CC)C(=O)CSc1nc2c(sc(=S)n2-c2ccccc2)c(=O)n1-c1ccc(OC)cc1OC | 25.7 | -1.6 | -2.3 | 7.0 | x | x
CCOC(=O)c1cnc2ccc(OCC)cc2c1NCc1ccccc1OC | 1.8 | -4.2 | -3.0 | 23.9* | -17.0 | -25.5
CN1CCN(NC(=O)c2cccc(Br)c2)CC1 | -8.2 | -0.8 | -0.4 | 21.2* | 2.1 | -1.6
CC(C(=O)N(C)C1CCS(=O)(=O)C1)N1C(=O)/C(=C/c2ccc(F)cc2)SC1=S (centres undefined) | 13.8 | -4.4 | -1.5 | -2.7 | x | x
CCCn1c(=S)[nH]c2cc(Cl)ccc21 | 3.6 | -3.5 | -4.7 | 20.9* | 8.7 | -5.0
Cc1cc(=O)[nH]c(SCC(=O)N2CCCC2)n1 | x | x | x | 19.6* | 0.0 | -6.9
CCc1nc2c(OCc3cccc(Cl)c3)cccn2c1N(C)C(=O)c1ccncc1 | x | x | x | -1.1 | x | x

Bioassay records: PubChem BioAssay, The Scripps Research Institute Molecular Screening Center
